Test results taken from ChEMBL document CHEMBL5252537, “Usnic Acid Benzylidene Analogues as Potent Mechanistic Target of Rapamycin Inhibitors for the Control of Breast Malignancies” (J Nat Prod, 2017).

Key:
[1] = system: MDA-MB-231; assay: Antiproliferative activity against human MDA-MB-231 cells incubated for 72 hrs by MTT assay; format: functional, cell-based; conditions: MDA-MB-231, 72 h
Outline: (§1)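 Cells seeded at 5 × 10^3/well and allowed to attach overnight, then washed with PBS. Compound diluted from 10 mM DMSO stock into medium (100 ng/mL HGF added for c-Met-expressing cells), in triplicate, 72 h at 37 °C. MTT added for 4 h, formazan dissolved in DMSO, absorbance read at 570 nm. Cell numbers taken from a standard curve; IC50 calculated.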

[2] = system: MCF7; assay: Antiproliferative activity against human MCF7 cells incubated for 72 hrs by MTT assay; format: functional, cell-based; conditions: MCF7, 72 h; outline: as §1

Row | SMILES | IC50 [1] [µM] | IC50 [2] [µM]
1 | COc1cc(/C=C/C(=O)c2c(O)c(C)c(O)c3c2OC2=CC(O)=C(C(C)=O)C(=O)[C@]23C)cc(OC)c1OC | 1.63 | 1.22
2 | CCOc1ccccc1/C=C/C(=O)c1c(O)c(C)c(O)c2c1OC1=CC(O)=C(C(C)=O)C(=O)[C@]12C | 2.03 | 2.18
3 | CC(=O)C1=C(O)C=C2Oc3c(C(=O)/C=C/c4cccc(C(F)(F)F)c4)c(O)c(C)c(O)c3[C@]2(C)C1=O | 1.16 | 1.23
4 | CC(=O)C1=C(O)C=C2Oc3c4c(c(C)c(O)c3[C@]2(C)C1=O)OC(c1ccc(C(F)(F)F)cc1)CC4=O (some centres not stated) | 3.93 | 4.77
5 | CCCCOc1ccc(/C=C/C(=O)c2c(O)c(C)c(O)c3c2OC2=CC(O)=C(C(C)=O)C(=O)[C@]23C)cc1 | 0.62 | 0.53
6 | CC(=O)C1=C(O)C=C2Oc3c4c(c(C)c(O)c3[C@]2(C)C1=O)OC(c1ccc(F)cc1)CC4=O (some centres not stated) | 6.89 | 6.22
7 | CC(=O)C1=C(O)C=C2Oc3c(C(=O)/C=C/c4ccc(OCc5c(F)cccc5Cl)cc4)c(O)c(C)c(O)c3[C@]2(C)C1=O | 0.93 | 0.87
8 | COc1cc(F)c(/C=C/C(=O)c2c(O)c(C)c(O)c3c2OC2=CC(O)=C(C(C)=O)C(=O)[C@]23C)cc1OC | 1.15 | 0.93
9 | CC(=O)C1=C(O)C=C2Oc3c(C(=O)/C=C/c4ccc(Br)cc4)c(O)c(C)c(O)c3[C@]2(C)C1=O | 1.53 | 1.13
10 | CC(=O)C1=C(O)C=C2Oc3c(C(=O)/C=C/c4ccccc4)c(O)c(C)c(O)c3[C@]2(C)C1=O | 5.1 | 4.5
11 | CSc1ccc(/C=C/C(=O)c2c(O)c(C)c(O)c3c2OC2=CC(O)=C(C(C)=O)C(=O)[C@]23C)cc1 | 0.89 | 0.72
12 | CC(=O)C1=C(O)C=C2Oc3c(C(=O)/C=C/c4cc(F)cc(F)c4)c(O)c(C)c(O)c3[C@]2(C)C1=O | 2.09 | 1.82
13 | COc1ccc(/C=C/C(=O)c2c(O)c(C)c(O)c3c2OC2=CC(O)=C(C(C)=O)C(=O)[C@]23C)cc1 | 0.96 | 0.97
14 | CC(=O)C1=C(O)C=C2Oc3c4c(c(C)c(O)c3[C@]2(C)C1=O)OC(c1ccc(C)cc1)CC4=O (some centres not stated) | 5.99 | 4.21
15 | CC(=O)C1=C(O)C=C2Oc3c4c(c(C)c(O)c3[C@]2(C)C1=O)OC(c1ccc(C(=O)O)cc1)CC4=O (some centres not stated) | 14.4 | 12.8
16 | CC(=O)C1=C(O)C=C2Oc3c(C(=O)/C=C/c4ccc(OCCC(C)C)cc4)c(O)c(C)c(O)c3[C@]2(C)C1=O | 0.58 | 0.39
17 | CC(=O)C1=C(O)C=C2Oc3c4c(c(C)c(O)c3[C@]2(C)C1=O)OC(c1ccc(OC(F)(F)F)cc1)CC4=O (some centres not stated) | 1.79 | 1.51
18 | CC(=O)C1=C(O)C=C2Oc3c(C(=O)/C=C/c4ccc(C(F)(F)F)cc4)c(O)c(C)c(O)c3[C@]2(C)C1=O | 0.71 | 0.73
19 | COc1cccc(C2CC(=O)c3c(c(C)c(O)c4c3OC3=CC(O)=C(C(C)=O)C(=O)[C@]34C)O2)c1 (some centres not stated) | 2.94 | 3.73
20 | CC(=O)C1=C(O)C=C2Oc3c4c(c(C)c(O)c3[C@]2(C)C1=O)OC(c1ccc(C(C)(C)C)cc1)CC4=O (some centres not stated) | 3.65 | 3.43
21 | CC(=O)C1=C(O)C=C2Oc3c(C(=O)CC(O)c4cc(Cl)cc(Cl)c4)c(O)c(C)c(O)c3[C@]2(C)C1=O (some centres not stated) | 4.44 | 5.81
22 | CC(=O)C1=C(O)C=C2Oc3c(C(=O)CC(O)c4cc(C(F)(F)F)cc(C(F)(F)F)c4)c(O)c(C)c(O)c3[C@]2(C)C1=O (some centres not stated) | 1.56 | 5.24
23 | CC(=O)C1=C(O)C=C2Oc3c4c(c(C)c(O)c3[C@]2(C)C1=O)OC(c1ccc(OCc2ccc(F)cc2)cc1)CC4=O (some centres not stated) | 5.58 | 4.32
24 | CC(=O)C1=C(O)C=C2Oc3c(C(=O)/C=C/c4ccc(OCc5ccc(F)cc5)cc4)c(O)c(C)c(O)c3[C@]2(C)C1=O | 0.91 | 0.75
25 | CC(=O)C1=C(O)C=C2Oc3c4c(c(C)c(O)c3[C@]2(C)C1=O)OC(c1ccccc1)CC4=O (some centres not stated) | 8.04 | 7.26
26 | CCOc1ccc(/C=C/C(=O)c2c(O)c(C)c(O)c3c2OC2=CC(O)=C(C(C)=O)C(=O)[C@]23C)cc1 | 0.84 | 0.71

Row | SMILES | IC50 [1] [µM] | IC50 [2] [µM]
27 | CC(=O)C1=C(O)C=C2Oc3c(C(=O)/C=C/c4cccc(F)c4)c(O)c(C)c(O)c3[C@]2(C)C1=O | 4.79 | 3.63
28 | CC(=O)C1=C(O)C=C2Oc3c(C(=O)/C=C/c4ccccc4F)c(O)c(C)c(O)c3[C@]2(C)C1=O | 3.54 | 3.74
29 | CC(=O)C1=C(O)C=C2Oc3c(C(=O)/C=C/c4c(F)cccc4F)c(O)c(C)c(O)c3[C@]2(C)C1=O | 2.38 | 1.96
30 | CCOc1ccccc1C1CC(=O)c2c(c(C)c(O)c3c2OC2=CC(O)=C(C(C)=O)C(=O)[C@]23C)O1 (some centres not stated) | 6.13 | 5.92
31 | CC(=O)C1=C(O)C=C2Oc3c(C(=O)/C=C/c4ccc(F)cc4)c(O)c(C)c(O)c3[C@]2(C)C1=O | 3.31 | 2.98
32 | CC(=O)C1=C(O)C=C2Oc3c4c(c(C)c(O)c3[C@]2(C)C1=O)OC(c1ccc(Cl)cc1Cl)CC4=O (some centres not stated) | 4.01 | 3.64
33 | CC(=O)C1=C(O)C=C2Oc3c(C(=O)/C=C/c4c(Cl)cccc4Cl)c(O)c(C)c(O)c3[C@]2(C)C1=O | 5.69 | 1.53
34 | CC(=O)C1=C(O)C=C2Oc3c(C(=O)/C=C/c4ccc(C(C)(C)C)cc4)c(O)c(C)c(O)c3[C@]2(C)C1=O | 1.03 | 0.84
35 | CC(=O)C1=C(O)C=C2Oc3c(C(=O)/C=C/c4ccc(C(=O)O)cc4)c(O)c(C)c(O)c3[C@]2(C)C1=O | 10.6 | 9.38
36 | CC(=O)C1=C(O)C=C2Oc3c4c(c(C)c(O)c3[C@]2(C)C1=O)OC(c1ccc(OCc2c(F)cccc2Cl)cc1)CC4=O (some centres not stated) | 4.42 | 3.09
37 | CC(=O)C1=C(O)C=C2Oc3c(C(=O)/C=C/c4ccc(C)cc4)c(O)c(C)c(O)c3[C@]2(C)C1=O | 1.65 | 1.33
38 | CC(=O)C1=C(O)C=C2Oc3c(C(=O)/C=C/c4ccc(-c5ccccc5)cc4)c(O)c(C)c(O)c3[C@]2(C)C1=O | 0.72 | 0.74
39 | CCSc1ccc(/C=C/C(=O)c2c(O)c(C)c(O)c3c2OC2=CC(O)=C(C(C)=O)C(=O)[C@]23C)cc1 | 0.73 | 0.54
40 | CC(=O)C1=C(O)C=C2Oc3c(C(=O)/C=C/c4cc(Cl)cc(Cl)c4)c(O)c(C)c(O)c3[C@]2(C)C1=O | 2.95 | 2.44
41 | CC(=O)C1=C(O)C=C2Oc3c4c(c(C)c(O)c3[C@]2(C)C1=O)OC(c1c(Cl)cccc1Cl)CC4=O (some centres not stated) | 4.31 | 4.92
42 | CC(=O)C1=C(O)C=C2Oc3c(C(=O)/C=C/c4cccc(Cl)c4)c(O)c(C)c(O)c3[C@]2(C)C1=O | 3.92 | 2.7
43 | CC(=O)C1=C(O)C=C2Oc3c4c(c(C)c(O)c3[C@]2(C)C1=O)OC(c1ccc(OCc2ccccc2)cc1)CC4=O (some centres not stated) | 5.71 | 6.53
44 | CC(=O)C1=C(O)C=C2Oc3c(C(=O)/C=C/c4ccc(Cl)cc4Cl)c(O)c(C)c(O)c3[C@]2(C)C1=O | 1.36 | 0.93
45 | CC(=O)C1=C(O)C=C2Oc3c(C(=O)/C=C/c4ccc(-c5ccc(F)cc5)cc4)c(O)c(C)c(O)c3[C@]2(C)C1=O | 0.68 | 0.52
46 | CC(=O)C1=C(O)C=C2Oc3c(C(=O)/C=C/c4cc(C(F)(F)F)cc(C(F)(F)F)c4)c(O)c(C)c(O)c3[C@]2(C)C1=O | 0.72 | 0.91
47 | CC(=O)C1=C(O)C=C2Oc3c(C(=O)/C=C/c4ccc(OCc5ccccc5)cc4)c(O)c(C)c(O)c3[C@]2(C)C1=O | 0.95 | 1.14
48 | CCCCOc1ccc(C2CC(=O)c3c(c(C)c(O)c4c3OC3=CC(O)=C(C(C)=O)C(=O)[C@]34C)O2)cc1 (some centres not stated) | 2.23 | 2.91
49 | CC(=O)C1=C(O)C=C2Oc3c4c(c(C)c(O)c3[C@]2(C)C1=O)OC(c1cccc(Cl)c1)CC4=O (some centres not stated) | 6.41 | 6.32
50 | CCOc1ccc(C2CC(=O)c3c(c(C)c(O)c4c3OC3=CC(O)=C(C(C)=O)C(=O)[C@]34C)O2)cc1 (some centres not stated) | 3.68 | 3.36
51 | CC(=O)C1=C(O)C=C2Oc3c(C(=O)/C=C/c4ccc(Cl)cc4)c(O)c(C)c(O)c3[C@]2(C)C1=O | 2.63 | 2.1
